The text below walks through data of ChEMBL document CHEMBL4184148 (Bioorg Med Chem Lett, 2017).

One test has as its target T1, Aurora kinase A (Homo sapiens, UniProt O14965).
T1 sequence (O14965 whole entry): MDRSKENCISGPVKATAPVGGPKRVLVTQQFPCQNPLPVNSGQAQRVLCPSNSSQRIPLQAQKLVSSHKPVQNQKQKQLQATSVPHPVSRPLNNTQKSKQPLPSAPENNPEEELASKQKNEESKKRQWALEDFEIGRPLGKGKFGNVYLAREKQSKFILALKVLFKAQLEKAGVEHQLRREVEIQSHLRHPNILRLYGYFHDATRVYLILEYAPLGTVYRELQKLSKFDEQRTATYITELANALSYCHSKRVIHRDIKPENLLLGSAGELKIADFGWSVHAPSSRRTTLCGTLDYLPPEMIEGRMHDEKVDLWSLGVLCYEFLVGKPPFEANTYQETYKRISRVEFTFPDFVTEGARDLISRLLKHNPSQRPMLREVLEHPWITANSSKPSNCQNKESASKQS
The test can be described thus: Inhibition of recombinant full length His-tagged human Aurora A expressed in baculovirus expression system by Z'LYTE assay. The method in brief:
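Z'LYTE biochemical kinase assay with ATP at the Km for each kinase. IC50 determined from the assay and reported ± standard error.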

For test [1], the target named is Activin receptor type-2A (Homo sapiens) (UniProt P27037). Nature of the test: Binding affinity to wild-type human ACVR2A (V171 to T499 residues) expressed in Escherichia coli BL21 at 1 uM by Kinomescan method relative to control.
Activin receptor type-2A (Homo sapiens), sequence (P27037 whole entry, the tested form may be a part): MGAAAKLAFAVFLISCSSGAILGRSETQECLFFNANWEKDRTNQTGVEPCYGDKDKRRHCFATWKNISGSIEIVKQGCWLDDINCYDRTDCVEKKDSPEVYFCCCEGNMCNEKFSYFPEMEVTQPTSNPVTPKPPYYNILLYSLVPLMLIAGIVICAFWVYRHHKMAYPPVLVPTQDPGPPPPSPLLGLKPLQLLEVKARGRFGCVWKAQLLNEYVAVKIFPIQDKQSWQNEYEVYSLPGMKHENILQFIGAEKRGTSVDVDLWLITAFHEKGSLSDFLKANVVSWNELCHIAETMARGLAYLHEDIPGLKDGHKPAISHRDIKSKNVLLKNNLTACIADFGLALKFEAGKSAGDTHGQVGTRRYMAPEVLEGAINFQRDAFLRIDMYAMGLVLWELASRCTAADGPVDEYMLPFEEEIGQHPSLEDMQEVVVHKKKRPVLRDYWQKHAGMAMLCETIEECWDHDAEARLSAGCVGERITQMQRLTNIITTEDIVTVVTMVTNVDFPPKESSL
For test [2], the target named is Bone morphogenetic protein receptor type-2 (Homo sapiens) (UniProt Q13873). Nature of the test: Binding affinity to wild-type human partial length BMPR2 (R179 to Q526 residues) expressed in HEK293 cells at 1 uM by Kinomescan method relative to control. The test is classed as cell-based.
Test [3] concerns the target Calcium/calmodulin-dependent protein kinase type 1 (Homo sapiens) (UniProt Q14012). Nature of the test: Binding affinity to wild-type human full length CAMK1 (M1 to L370 residues) expressed in Escherichia coli BL21 at 1 uM by Kinomescan method relative to control.
Test [4] concerns the target Calcium/calmodulin-dependent protein kinase type II subunit alpha (Homo sapiens) (UniProt Q9UQM7). Nature of the test: Binding affinity to wild-type human partial length CAMK2A (M1 to K328 residues) expressed in Escherichia coli BL21 at 1 uM by Kinomescan method relative to control.
For test [5], the target named is Calcium/calmodulin-dependent protein kinase type IV (Homo sapiens) (UniProt Q16566). The test can be described thus: Binding affinity to wild-type human partial length CAMK4 (A22 to A322 residues) expressed in Escherichia coli BL21 at 1 uM by Kinomescan method relative to control.
Test [6] concerns the target Cyclin-dependent kinase 11B (Homo sapiens) (UniProt P21127). The test can be described thus: Binding affinity to wild-type human partial length CDK11 (M1 to N360 residues) expressed in Escherichia coli BL21 assessed as residual activity at 1000 nM after 1 hr by Kinomescan method relative to control.
The target in test [7] is Casein kinase I isoform gamma-3 (Homo sapiens) (UniProt Q9Y6M4). The test can be described thus: Binding affinity to wild-type human full length CSNK1G3 (M1 to K447 residues) expressed in Escherichia coli BL21 at 1 uM by Kinomescan method relative to control. The method in brief: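 Run as one kinome-wide competition binding panel with each compound at a single fixed concentration. Results were plotted as a kinome-wide selectivity map.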
Casein kinase I isoform gamma-3 (Homo sapiens), sequence (Q9Y6M4 whole entry, looked up, the tested form may be a part, canonical isoform): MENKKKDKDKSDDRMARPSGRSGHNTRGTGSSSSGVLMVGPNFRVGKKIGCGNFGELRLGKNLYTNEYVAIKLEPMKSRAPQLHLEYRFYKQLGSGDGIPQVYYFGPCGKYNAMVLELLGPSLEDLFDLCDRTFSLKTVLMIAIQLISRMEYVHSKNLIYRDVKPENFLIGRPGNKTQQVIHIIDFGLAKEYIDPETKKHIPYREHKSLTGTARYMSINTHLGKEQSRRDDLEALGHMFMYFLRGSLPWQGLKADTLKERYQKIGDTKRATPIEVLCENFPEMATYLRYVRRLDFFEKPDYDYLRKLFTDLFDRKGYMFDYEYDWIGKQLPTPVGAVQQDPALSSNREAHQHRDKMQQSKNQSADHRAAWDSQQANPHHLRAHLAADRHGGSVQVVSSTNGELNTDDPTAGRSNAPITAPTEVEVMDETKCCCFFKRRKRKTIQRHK

Test [8] deals with Serine/threonine-protein kinase DCLK3 (Homo sapiens) (UniProt Q9C098). The test can be described thus: Binding affinity to wild-type human partial length DCAMKL3 (E140 to V628 residues) expressed in Escherichia coli BL21 at 1 uM by Kinomescan method relative to control.
Serine/threonine-protein kinase DCLK3 (Homo sapiens), sequence (Q9C098 whole entry, the tested form may be a part): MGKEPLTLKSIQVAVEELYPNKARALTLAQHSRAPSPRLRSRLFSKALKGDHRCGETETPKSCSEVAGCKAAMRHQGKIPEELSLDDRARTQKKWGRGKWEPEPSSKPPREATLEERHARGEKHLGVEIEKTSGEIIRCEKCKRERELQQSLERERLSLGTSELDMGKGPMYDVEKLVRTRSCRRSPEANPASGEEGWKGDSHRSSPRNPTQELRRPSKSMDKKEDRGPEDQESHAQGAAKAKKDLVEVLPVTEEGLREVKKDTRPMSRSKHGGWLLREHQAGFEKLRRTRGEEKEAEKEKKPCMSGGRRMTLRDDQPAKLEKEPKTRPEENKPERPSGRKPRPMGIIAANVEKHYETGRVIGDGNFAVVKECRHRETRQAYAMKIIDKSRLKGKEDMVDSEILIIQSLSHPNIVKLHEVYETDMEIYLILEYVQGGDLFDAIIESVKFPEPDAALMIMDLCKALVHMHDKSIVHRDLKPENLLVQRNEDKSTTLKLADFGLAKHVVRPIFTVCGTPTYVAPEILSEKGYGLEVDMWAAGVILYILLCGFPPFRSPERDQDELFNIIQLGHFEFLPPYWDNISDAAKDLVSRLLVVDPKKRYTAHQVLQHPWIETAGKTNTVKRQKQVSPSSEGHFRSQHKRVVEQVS
Test [9] concerns the target Serine/threonine-protein kinase MRCK gamma (Homo sapiens) (UniProt Q6DT37). Nature of the test: Binding affinity to wild-type human partial length DMPK2 (S46 to S408 residues) expressed in Escherichia coli BL21 at 1 uM by Kinomescan method relative to control.
The target of test [10] is Epidermal growth factor receptor (Homo sapiens) (UniProt P00533). The test can be described thus: Binding affinity to human partial length EGFR E746-A750del mutant expressed in Escherichia coli BL21 at 1 uM by Kinomescan method relative to control.
In test [11] the target is Receptor tyrosine-protein kinase erbB-4 (Homo sapiens) (UniProt Q15303). Nature of the test: Binding affinity to wild-type human partial length ERBB4 (L690 to K994 residues) expressed in Escherichia coli BL21 at 1 uM by Kinomescan method relative to control.
The target of test [12] is Tyrosine-protein kinase Fes/Fps (Homo sapiens) (UniProt P07332). The test can be described thus: Binding affinity to wild-type human partial length FES (I527 to R822 residues) expressed in Escherichia coli BL21 at 1 uM by Kinomescan method relative to control.
The target of test [13] is Fibroblast growth factor receptor 2 (Homo sapiens) (UniProt P21802). Nature of the test: Binding affinity to wild-type human partial length FGFR2 (D457 to E769 residues) expressed in Escherichia coli BL21 at 1 uM by Kinomescan method relative to control.
For test [14], the system named is Receptor-type tyrosine-protein kinase FLT3 (Homo sapiens), P36888 [UNDEFINED MUTATION]. The test can be described thus: Binding affinity to human partial length FLT3 ITD/D835V double mutant expressed in Escherichia coli BL21 at 1 uM by Kinomescan method relative to control.
The subject of test [15] is Mast/stem cell growth factor receptor Kit (Homo sapiens), P10721 [V559D,T670I]. The test can be described thus: Binding affinity to human partial length KIT V559D/T670I double mutant (Y545 to D952 residues) expressed in Escherichia coli BL21 at 1 uM by Kinomescan method relative to control.
Test [16] concerns the target Tyrosine-protein kinase Lck (Homo sapiens) (UniProt P06239). Nature of the test: Binding affinity to wild-type human partial length LCK (R207 to P509 residues) expressed in Escherichia coli BL21 at 1 uM by Kinomescan method relative to control.
In test [17] the target is Serine/threonine-protein kinase 10 (Homo sapiens) (UniProt O94804). Nature of the test: Binding affinity to wild-type human partial length LOK (E16 to V314 residues) expressed in Escherichia coli BL21 at 1 uM by Kinomescan method relative to control.
The target of test [18] is Mitogen-activated protein kinase kinase kinase 2 (Homo sapiens) (UniProt Q9Y2U5). The test can be described thus: Binding affinity to wild-type human partial length MAP3K2 (S315 to H619 residues) expressed in HEK293 cells at 1 uM by Kinomescan method relative to control. It is filed as cell-based.
Mitogen-activated protein kinase kinase kinase 2 (Homo sapiens), sequence (Q9Y2U5 whole entry, the tested form may be a part): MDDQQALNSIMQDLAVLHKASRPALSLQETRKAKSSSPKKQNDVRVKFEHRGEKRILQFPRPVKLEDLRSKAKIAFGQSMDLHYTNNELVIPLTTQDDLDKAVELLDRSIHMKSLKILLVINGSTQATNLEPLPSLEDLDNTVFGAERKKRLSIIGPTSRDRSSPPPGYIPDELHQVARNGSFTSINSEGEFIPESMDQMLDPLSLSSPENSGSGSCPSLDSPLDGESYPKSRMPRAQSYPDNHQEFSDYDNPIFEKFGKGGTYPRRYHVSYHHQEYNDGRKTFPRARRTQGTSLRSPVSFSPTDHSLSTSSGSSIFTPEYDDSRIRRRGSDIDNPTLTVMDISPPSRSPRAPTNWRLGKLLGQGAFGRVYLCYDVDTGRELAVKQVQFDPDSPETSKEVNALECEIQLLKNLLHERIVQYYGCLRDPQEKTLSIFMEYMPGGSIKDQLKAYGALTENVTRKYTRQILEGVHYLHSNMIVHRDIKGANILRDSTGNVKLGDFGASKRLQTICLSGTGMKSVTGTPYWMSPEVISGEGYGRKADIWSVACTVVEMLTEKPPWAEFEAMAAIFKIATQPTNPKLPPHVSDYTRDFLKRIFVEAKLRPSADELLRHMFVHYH
In test [19] the target is Serine/threonine-protein kinase SIK3 (Homo sapiens) (UniProt Q9Y2K2). The test can be described thus: Binding affinity to wild-type human partial length QSK (A90 to L395 residues) expressed in HEK293 cells at 1 uM by Kinomescan method relative to control. It is filed as cell-based.
Serine/threonine-protein kinase SIK3 (Homo sapiens), sequence (Q9Y2K2 whole entry, looked up, the tested form may be a part): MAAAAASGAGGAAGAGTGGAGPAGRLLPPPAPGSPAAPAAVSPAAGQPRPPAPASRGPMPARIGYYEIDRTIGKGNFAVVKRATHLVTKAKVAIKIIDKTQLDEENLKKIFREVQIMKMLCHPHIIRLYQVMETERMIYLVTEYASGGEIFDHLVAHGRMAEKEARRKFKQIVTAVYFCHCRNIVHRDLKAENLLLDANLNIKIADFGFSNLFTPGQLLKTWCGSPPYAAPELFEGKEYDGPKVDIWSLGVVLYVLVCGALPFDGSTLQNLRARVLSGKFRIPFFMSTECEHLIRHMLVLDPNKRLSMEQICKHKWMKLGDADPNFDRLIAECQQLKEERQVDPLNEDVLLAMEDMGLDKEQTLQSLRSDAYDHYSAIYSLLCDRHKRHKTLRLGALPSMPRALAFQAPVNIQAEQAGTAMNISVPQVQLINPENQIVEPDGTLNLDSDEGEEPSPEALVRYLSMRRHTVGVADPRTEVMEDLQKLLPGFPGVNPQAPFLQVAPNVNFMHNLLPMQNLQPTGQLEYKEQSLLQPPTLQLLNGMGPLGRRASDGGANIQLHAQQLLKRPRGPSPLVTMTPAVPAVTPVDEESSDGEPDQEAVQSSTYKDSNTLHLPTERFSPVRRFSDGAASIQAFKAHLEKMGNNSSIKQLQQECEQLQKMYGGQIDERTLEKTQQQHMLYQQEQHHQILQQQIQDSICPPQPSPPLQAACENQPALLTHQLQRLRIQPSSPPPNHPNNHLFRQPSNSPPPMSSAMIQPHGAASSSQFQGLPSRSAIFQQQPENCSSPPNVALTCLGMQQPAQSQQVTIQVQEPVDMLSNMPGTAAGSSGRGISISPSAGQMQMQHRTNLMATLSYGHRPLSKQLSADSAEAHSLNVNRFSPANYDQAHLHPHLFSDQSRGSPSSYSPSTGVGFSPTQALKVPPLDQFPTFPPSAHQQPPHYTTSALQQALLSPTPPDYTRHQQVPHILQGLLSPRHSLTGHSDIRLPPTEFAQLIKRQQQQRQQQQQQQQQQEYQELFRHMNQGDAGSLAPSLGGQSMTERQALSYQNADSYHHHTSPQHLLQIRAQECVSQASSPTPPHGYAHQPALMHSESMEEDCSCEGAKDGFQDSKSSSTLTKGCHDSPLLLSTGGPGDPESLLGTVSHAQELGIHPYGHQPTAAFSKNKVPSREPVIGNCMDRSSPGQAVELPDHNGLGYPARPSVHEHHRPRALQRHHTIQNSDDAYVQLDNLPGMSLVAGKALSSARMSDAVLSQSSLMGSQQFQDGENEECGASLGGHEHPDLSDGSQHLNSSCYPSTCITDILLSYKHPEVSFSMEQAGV
The target of test [20] is Ribosomal protein S6 kinase alpha-6 (Homo sapiens) (UniProt Q9UK32). Nature of the test: Binding affinity to wild-type human partial length C-terminal RSK4 kinase domain 2 (I401 to Y711 residues) expressed in Escherichia coli BL21 at 1 uM by Kinomescan method relative to control.
Ribosomal protein S6 kinase alpha-6 (Homo sapiens), sequence (Q9UK32 whole entry, the tested form may be a part): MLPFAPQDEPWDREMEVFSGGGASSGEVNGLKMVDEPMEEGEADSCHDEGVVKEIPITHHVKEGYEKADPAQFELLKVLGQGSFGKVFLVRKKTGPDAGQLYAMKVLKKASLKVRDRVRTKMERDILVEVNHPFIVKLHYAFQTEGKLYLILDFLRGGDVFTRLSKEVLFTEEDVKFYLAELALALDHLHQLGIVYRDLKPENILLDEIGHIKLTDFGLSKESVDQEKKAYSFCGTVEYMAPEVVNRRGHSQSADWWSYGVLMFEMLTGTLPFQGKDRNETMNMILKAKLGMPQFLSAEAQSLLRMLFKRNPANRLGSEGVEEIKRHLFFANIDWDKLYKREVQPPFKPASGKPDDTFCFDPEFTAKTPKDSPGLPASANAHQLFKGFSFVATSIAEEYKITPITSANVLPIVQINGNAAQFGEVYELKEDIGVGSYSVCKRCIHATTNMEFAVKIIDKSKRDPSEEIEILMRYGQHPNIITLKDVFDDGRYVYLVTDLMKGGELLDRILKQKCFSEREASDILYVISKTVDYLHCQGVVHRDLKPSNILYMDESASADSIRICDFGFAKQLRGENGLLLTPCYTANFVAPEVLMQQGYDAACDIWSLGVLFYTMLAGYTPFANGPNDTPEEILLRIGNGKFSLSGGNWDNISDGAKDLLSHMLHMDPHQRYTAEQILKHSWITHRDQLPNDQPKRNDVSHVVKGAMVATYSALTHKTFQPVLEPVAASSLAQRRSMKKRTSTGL
Test [21] has as its target Tyrosine-protein kinase Tec (Homo sapiens) (UniProt P42680). The test can be described thus: Binding affinity to wild-type human partial length TEC (L341 to D620 residues) expressed in Escherichia coli BL21 at 1 uM by Kinomescan method relative to control.

Calcium/calmodulin-dependent protein kinase type 1 (Homo sapiens), sequence (Q14012 whole entry, looked up, the tested form may be a part): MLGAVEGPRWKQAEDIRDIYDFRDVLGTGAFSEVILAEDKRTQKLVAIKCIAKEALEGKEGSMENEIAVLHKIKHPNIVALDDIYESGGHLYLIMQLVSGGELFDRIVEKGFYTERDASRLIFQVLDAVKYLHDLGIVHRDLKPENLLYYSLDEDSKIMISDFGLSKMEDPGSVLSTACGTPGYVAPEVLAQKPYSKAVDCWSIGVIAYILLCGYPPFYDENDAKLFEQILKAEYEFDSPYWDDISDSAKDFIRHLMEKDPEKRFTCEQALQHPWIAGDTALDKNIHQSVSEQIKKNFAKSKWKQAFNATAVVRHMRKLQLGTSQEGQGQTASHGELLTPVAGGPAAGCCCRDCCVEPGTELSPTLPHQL

Turning to `CCC(=O)Nc1ccc(C(=O)Nc2ccc(Nc3ncc4c(n3)N(C)c3ccc(C)cc3C(=O)N4C)cc2)cc1`, the IC50 at Aurora kinase A stood at 52 nM. The Activity in [1] stood at 100%; in test [2], 77%; in test [3], 90%; in test [4], 88%; in test [5] it was 87%; in [6], 100%. The Activity stood at 97% in [7]; 100% in [8]; 77% in test [9]; 91% in test [10]; 96% in test [11]; 99% in test [12]. For the same compound, the Activity came out at 89% in test [13]; 100% in [14]; 97% in test [15]; 86% in test [16]; 78% in [17]; 66% in test [18]. Further, the Activity in test [19] was 100%; in test [20], 100%; in test [21], 93%.

Take `C=CC(=O)Nc1ccc(C(=O)Nc2ccc(Nc3ncc4c(n3)N(C)c3ccc(C)cc3C(=O)N4C)cc2)cc1`: the IC50 on Aurora kinase A is 44 nM. Besides, the Activity in [1] is 100%; in test [2], 95%; in test [3], 88%; in test [4] it was 100%; in test [5], 89%; in test [6] it was 100%. For the same compound, the Activity came to 100% in test [7]; 93% in [8]; 100% in [9]; 100% in test [10]; 96% in test [11]; 90% in [12]. In addition, the Activity in [13] was determined as 88%; in [14], 94%; in test [15] it was 100%; in [16], 90%; in test [17], 100%; in test [18], 85%. The values for the Activity in [19], in [20] and in test [21] were 88%, 100% and 100%, respectively.
